B1: tRNA (parent)
chain: GUUCCGUUGGCGUAAUGGUAACGCGUCUCCCUCCUAAGGAGAAGACUGCGGGUUCGAGUCCCGUACGGAACG

The values that follow come from the RNAGym collection of RNA variant scans (doi:10.1126/science.aae0568).

This sample holds only a part of the variants without activity.

The variants in this series derive from B1. Kind of series: yeast fitness relative to wild type (ratio to wild type); higher = fitter; tRNA-Arg(CCU), competitive growth, 37 C, YPD. The essentials:
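Genotype frequency changes were the basis for Darwinian fitness relative to wild type. The frequencies came from 100-nucleotide paired-end sequencing of gene amplicons from the start population and each end population of pooled yeast strains with tRNA-Arg(CCU) gene variants at the native locus. Competition ran in YPD at 37°C for 24 hours in six replicates, genotypes needed ≥ 100 starting reads, and estimates < 0.5 were set to 0.5.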
On to GUUCCGUUGGCGUAAUGGUAACGCGUCUGCCUCCUAAGGGGAAGACUGCGGGUUCGAGUCCCAUACGGAACG, for which the yeast fitness was ≤ 0.5. Under GUUCCGUUGGCGUAAUGGUAACGCGUCUACCUCCUAAGGAGAAGACUCCGGGUUCGAGUCCCGUACGGCACG stands 0.531. Under GUUCCGUUGGCGUAAUGGUAACGCGUCUGCCUCCUUAGGAGAAGACUGUGGGUUCGAGUCCCGUACGGAACG stands 0.538.

On to GUUCCGUUGGCGUAAUGGUAACGCGUCUGCCUCCUAAGGAGCAGACUGCGGCUUCGAGACCCGUACGGAACG, for which the yeast fitness was ≤ 0.5.

Turning to GUUCCGUUGGCGUAAUGGUAACGCGUCUACCUCCUAAGGAGAAGACUGCGGGUUCGAAUCCCGUACGGAACG, the yeast fitness came to 0.653.

With GUUCCGUUGGCGUAAUGGUAACGCGUCUACCUCCUAAGGAGAAGACCGCGGGUUCGCGACCCGUACGGAACG, the yeast fitness is ≤ 0.5. For GUUCCGUUGGCGUAAUGGUAACGCGUCUACCUCCUAAGGAGAAGACUGCGGGUUCGAGUCCCGCACGGCACG, the yeast fitness is ≤ 0.5. For GUUCCGUUGGCGUAAUGGUAACGCGUCUACCUCCUAAGGAGAAGACUCCGGGUUCGAGUCCCGUACGGAACG, the yeast fitness was 0.613. GUUCCGUUGGCGUAAUGGUAACGCGUCUACCUCCUAAGGAGAAGACUACGGGUUCGAGUCCCGUACGGAACG: the yeast fitness was determined as 0.688. Regarding GUUCCGUUGGCGUAAUGGUAACGCGUCUGCCUCCUGAGGUGAAGACUGCGGGUUCGAGUCCCGUACGGAACG, the yeast fitness was ≤ 0.5. Turning to GUUCCGUUGGCGUAAUGGUAACGCGUCUACCUCCUAAGGAGAAGACUGCGGGUGCGAGUCCCGUACGGAACG, the yeast fitness was ≤ 0.5. Next, GUUCCGUUGGCGUAAUGGUAACGCGUCUGCCUCCUGAGGAGAAGACUGCGGGUUCGAGUCCCGUAGGGAACG: ≤ 0.5.

For the variant GUUCCGUUGGCGUAAUGGUAACGCGUCUGCCUCCUAAGGAGGAGAAUGCGGGUUCGCGUCCCGUACGGAACG, the yeast fitness is ≤ 0.5.

As to GUUCCGUUGGCGUAAUGGUAACGCGUCUGCCUCCUUAGGAGAAGACUGCGGGUUCGAGUCCCGUACGGAACG, the yeast fitness worked out at 0.569. For GUUCCGUUGGCGUAAUGGUAACGCGUCUGCCUCCUGAGGAGAAGACUGCGGGUUCGAGUCCCGUACGGAACG, the yeast fitness turned out to be 0.548. In the case of GUUCCGUUGGCGUAAUGGUAACGCGUCUACCUCCUAAGGAGAAGACUCCGGGUUCGAGUCCCGUACGGAGCG, the yeast fitness came to 0.54. Take GUUCCGUUGGCGUAAUGGUAACGCGUCUACCUCCCAAGGAGAAGACUGCGGGUUCGAGUCCCGUACGGAGCG: the yeast fitness is ≤ 0.5.

On to GUUCCGUUGGCGUAAUGGUAACGCGUCUACCUCCUAAGGAGAAGACUGCGGGUACGUGUCCCGUACGGAACG, for which the yeast fitness was found to be 0.535. Regarding GUUCCGUUGGCGUAAUGGUAACGCGUCUGCCUCCUAUGGAGAAGACUGCGGAUUCGAGUCCCGUACGGAACG, the yeast fitness stood at 0.546. Take GUUCCGUUGGCGUAAUGGUAACGCGUCUGCCUCCUAAGGAGCAGACUGCGGGUUCAAGUCCCGUACGGAACG: the yeast fitness stood at 0.601. Turning to GUUCCGUUGGCGUAAUGGUAACGCGUCUACCUCCUAAGGAGAAGACUGCGGGUUCGAGCCCCGUACGGAACG, the yeast fitness is 0.688. As to GUUCCGUUGGCGUAAUGGUAACGCGUCUGCCUCCUUAGGAGAAGAGUGCGGGUUCGAGUCCCGUACGGAACG, the yeast fitness came to 0.755. In the case of GUUCCGUUGGCGUAAUGGUAACGCGUCUACCUCCCAAGGAGAAGACUGCAGGUUCGAGUCCCGUACGGAACG, the yeast fitness is ≤ 0.5. With GUUCCGUUGGCGUAAUGGUAACGCGUCUACCUCCUAAGGAGAAGACUGCGGGUUCGAGUCCCGUACGUAACG, the yeast fitness was 0.721. As for GUUCCGUUGGCGUAAUGGUAACGCGUCUACCUCCUAAGGAGAAGACUGCGGGUUCGAGUCCCGUACGCAACG, the yeast fitness was found to be 0.621. GUUCCGUUGGCGUAAUGGUAACGCGUCUACCUCCUAAGCAGAAGACUGCGGGUUCGAGUCCCGUACGGAACG: the yeast fitness stood at 0.817. Turning to GUUCCGUUGGCGUAAUGGUAACGCGUCUACCUCCCAAGGAGAAGACUGCGGGUUCGAGUCCCGUACAGAACG, the yeast fitness was ≤ 0.5. As for GUUCCGUUGGCGUAAUGGUAACGCGUCUACCUCCUAAGCAGAAGACUGCGGGUUCGGGUCUCGUAUGGAACG, the yeast fitness came out at 0.561. On to GUUCCGUUGGCGUAAUGGUAACGCGUCUACCUCCUAAGGAGAACACUGCGGGUUCGAGUCCCGUACAGAACG, for which the yeast fitness was ≤ 0.5.

On to GUUCCGUUGGCGUAAUGGUAACGCGUCUACCUCCUAAGGAGAAGACUGCGGCUUCGAGUCCCGUACGAAACG, for which the yeast fitness was ≤ 0.5. As for GUUCCGUUGGCGUAAUGGUAACGCGUCUGCCUCCUAGGGAGAAGACUGCGGGUUCGAGUCCCGUACCGAACG, the yeast fitness came to 0.672. On to GUUCCGUUGGCGUAAUGGUAACGCGUCUACCCCCUAAGGAGUAGACUGCGGGUUCGAGUCCCGUAAGGCACG, for which the yeast fitness is ≤ 0.5.

As to GUUCCGUUGGCGUAAUGGUAACGCGUCUACCUCCCAAGGUGAAGACUGCGGGUUCGAGUCCCGUACGGAACG, the yeast fitness came out at 0.639. On to GUUCCGUUGGCGUAAUGGUAACGCGUCUACCCCCUAAGGAGUAGACUGCGGGUUCGAGUCCCGUACAGAACG, for which the yeast fitness worked out at 0.522.

Consider GUUCCGUUGGCGUAAUGGUAACGCGUCUACCUCCAAAGGAGAAGACUGCGGGUUCGAGUCCCGUACCGAACG, for which the yeast fitness is ≤ 0.5. GUUCCGUUGGCGUAAUGGUAACGCGUCUACCUCCUAAGGAGAAGACUGCGCGUUCGAGUCCCGUACGGAACG: the yeast fitness was ≤ 0.5.

Take GUUCCGUUGGCGUAAUGGUAACGCGUCUACCUCCUAAGGAGAAGACUGCGAGUUCGAGUCCCGUACGGAACG: the yeast fitness is 0.544. Take GUUCCGUUGGCGUAAUGGUAACGCGUCUACCUCCUAAGGAGAAGACUACAGGUUCGAGUCCCGUAUGGAACG: the yeast fitness was ≤ 0.5. As for GUUCCGUUGGCGUAAUGGUAACGCGUCUACCUCCGAAGGAGAAGACUGCGGGUUGGAGUCCCGUACGACACG, the yeast fitness is ≤ 0.5. Next, GUUCCGUUGGCGUAAUGGUAACGCGUCUACCUCCUAAAGAGAAGACUGCGGGUUCGAGUCCCGUACGGAACG: 0.764; GUUCCGUUGGCGUAAUGGUAACGCGUCUACCUCCUAAGGAAACGACUGCGGGUUCGAGUCCCGUACGGACCG: ≤ 0.5. Under GUUCCGUUGGCGUAAUGGUAACGCGUCUGCCUCCUAAGGUGAAGACUGCGGGUUCGAGUCUCGUAUGGAACG stands ≤ 0.5; under GUUCCGUUGGCGUAAUGGUAACGCGUCUACCACCUAAGGAGAAGCCUGCGGGUUCGAGUCCCGUCCGGAACG, 0.651. GUUCCGUUGGCGUAAUGGUAACGCGUCUACCUCCUAAGGAGAAGACUGCGGGUUCGAGUCCCAUACGGAACG: the yeast fitness worked out at 0.623. Turning to GUUCCGUUGGCGUAAUGGUAACGCGUCUACCUCCCAAGGAGAAGACUGCGGGUUCGAGUCCCGUACGGAACG, the yeast fitness is ≤ 0.5. Next, GUUCCGUUGGCGUAAUGGUAACGCGUCUGCCUCCUAAGGAGGAGACUGCGGCUUCGAGUCCCGUACGGAACG: 0.702; GUUCCGUUGGCGUAAUGGUAACGCGUCUACCUCCUAAGGAGAAGACUGCGGGUUCCAGUCACGUACGGAACG: ≤ 0.5; GUUCCGUUGGCGUAAUGGUAACGCGUCUGCCUCCUAAGGUGAGGAGUGCGGGUUCGAGUCCCGAACGGAACG: ≤ 0.5. Regarding GUUCCGUUGGCGUAAUGGUAACGCGUCUACCCCCAAAGGAGAAGACUGCGGGUUCGAGUCCCGUACGGAACG, the yeast fitness is ≤ 0.5. As to GUUCCGUUGGCGUAAUGGUAACGCGUCUACCUCCUAAGGAGAAGACAGCGGGUUCGAGUCCCGUACGCAACG, the yeast fitness is ≤ 0.5.

Regarding GUUCCGUUGGCGUAAUGGUAACGCGUCUACCUCCUAAGGAGAAGACUGCGGGAUCGAGUCCCGUACGGAACG, the yeast fitness was determined as 0.51.

Consider GUUCCGUUGGCGUAAUGGUAACGCGUCUACCCCCUAAGGAGAAGACUGCGGGUUCGAGUCCCGUACGGAACG, for which the yeast fitness was 0.618. GUUCCGUUGGCGUAAUGGUAACGCGUCUGCCUCCUAGGGAGAAGACUGCGGGUUCGAGUCCCGUACGGAACG: the yeast fitness was determined as 0.599. On to GUUCCGUUGGCGUAAUGGUAACGCGUCUGCCUCCUAAGGCGCAGACUGCGGGUUCGAAUCCCGUACGGAACG, for which the yeast fitness is ≤ 0.5.

Take GUUCCGUUGGCGUAAUGGUAACGCGUCUACCUCCUAAGGAGAAGACUGCGGGUUCGAGUCCCGCACGGAACG: the yeast fitness was determined as 0.632. In the case of GUUCCGUUGGCGUAAUGGUAACGCGUCUACCUCCUAAGGAGAAGACUGCGGGUUCCAGUCCCGUACGGAACG, the yeast fitness is ≤ 0.5. As to GUUCCGUUGGCGUAAUGGUAACGCGUCUACCUCCUAAGGAGAAGACUGCGGGUUCAAGUCCCGUACGGAACG, the yeast fitness came to 0.794. Take GUUCCGUUGGCGUAAUGGUAACGCGUCUGCCUCCUAAGGUGAAGACUGCGGGUUCGAGUCCCGUUCGGAACG: the yeast fitness is ≤ 0.5. In the case of GUUCCGUUGGCGUAAUGGUAACGCGUCUACCUCCUAAGGAAAAGACUGCGGGUUCGAGUCCCGUACGGAACG, the yeast fitness turned out to be 0.551.

With GUUCCGUUGGCGUAAUGGUAACGCGUCUGCCUCCUGAGGAGAUGACUGCGGGUUCGAGUCCCGUAAGGAACG, the yeast fitness is ≤ 0.5. For GUUCCGUUGGCGUAAUGGUAACGCGUCUACCUCCAAAGGAGAAGACUGCGGGUUCGAGUCCCGUACGGAUCG, the yeast fitness was found to be 0.716.

For the variant GUUCCGUUGGCGUAAUGGUAACGCGUCUGCCUCCUAAGGAGGAGACUGCGGGUUCGAGUCCCGGACGGAACG, the yeast fitness is ≤ 0.5.

GUUCCGUUGGCGUAAUGGUAACGCGUCUGCCUCCUAAGGUGAAGACUGCGGGUUAGAGUCCCGUACCGAACG: the yeast fitness is ≤ 0.5. Turning to GUUCCGUUGGCGUAAUGGUAACGCGUCUGCCUCCUACGGAGAAGACUGCGGGUUCGAAUCCCGUACGGAACG, the yeast fitness was ≤ 0.5.

Take GUUCCGUUGGCGUAAUGGUAACGCGUCUGCCUCCUAGGGAGAAGUCUGCGGGUUCGAGUCCCGUACGCAACG: the yeast fitness is ≤ 0.5. In the case of GUUCCGUUGGCGUAAUGGUAACGCGUCUGCCUCCUUAGGAGAGGACUGCGGGUUCGAGUCCCGUACGGAACG, the yeast fitness is ≤ 0.5. Next, GUUCCGUUGGCGUAAUGGUAACGCGUCUGCCUCCUAAGGAGUAGACUGCGGGUUCGAGUCCCGUACGGAACG: 0.712; GUUCCGUUGGCGUAAUGGUAACGCGUCUGCCUCCUAAGGAGGAGACUGCGGGUUCGAGUCCCGUACGGAACG: 0.694. On to GUUCCGUUGGCGUAAUGGUAACGCGUCUGCCUCCUAAGGAGCAGACUGCGGGUUCGAGUCCCGUACGGAACG, for which the yeast fitness was 0.685. Under GUUCCGUUGGCGUAAUGGUAACGCGUCUGCCUCCUUAGGAGAAGUCUGCGGGUUAGAGUCCCGUACGGAACG stands ≤ 0.5; under GUUCCGUUGGCGUAAUGGUAACGCGUCUACCCCCUAAGGAGAAGACUGAGGGUUCGAGUCCCGUACGGAACG, ≤ 0.5. On to GUUCCGUUGGCGUAAUGGUAACGCGUCUGCCUCCUAAGGUGAAGACUGCGGGUUCGAGUCCCGUACGGAACG, for which the yeast fitness is 0.555.

Turning to GUUCCGUUGGCGUAAUGGUAACGCGUCUGCCUCCUAAGGCGAAGACUGCGGGUUCGAGUCCCGUACGGAACG, the yeast fitness came to 0.685. Take GUUCCGUUGGCGUAAUGGUAACGCGUCUGCCUCCUAGGGAGAAGACUGCGGGUUCGAGUUCCGUACGGCACG: the yeast fitness is ≤ 0.5. GUUCCGUUGGCGUAAUGGUAACGCGUCUACCUCCUAAGGAGAAGACUGCCGGUUCGAGUCCCGUACGGAUCG: the yeast fitness was ≤ 0.5.
